Sampled rows, rich in hits. Any-hit rate of the full collection: about 2.9%.
DENV2 CPE = DENV2-induced cell death inhibition. DENV2-infected cells, cytopathic effect rescue, plate reader. CPE inhibition, % at 9.99 µM. 350,000 tested, 1.7% active. AID 651640; in the data active means CPE inhibition above about 20%, passing the limit was not always enough; inconclusive means no clear call, values can overlap the other calls; tested in BHK-21 cells;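 further: 0% = median of neutral control wells and 100% = median of positive control wells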
SIRT5 inh = inhibitors of human sirtuin-5 desuccinylase. Q9NXA8. Purified SirT5, succinyl-peptide AMC, trypsin-coupled fluorescence. inhibition, % at 15 µM. 330,000 tested, 1.1% active. AID 652115; in the data active means inhibition above about 15%; inconclusive means no clear call, values can overlap the other calls
Target sequence (Q9NXA8 whole entry, looked up): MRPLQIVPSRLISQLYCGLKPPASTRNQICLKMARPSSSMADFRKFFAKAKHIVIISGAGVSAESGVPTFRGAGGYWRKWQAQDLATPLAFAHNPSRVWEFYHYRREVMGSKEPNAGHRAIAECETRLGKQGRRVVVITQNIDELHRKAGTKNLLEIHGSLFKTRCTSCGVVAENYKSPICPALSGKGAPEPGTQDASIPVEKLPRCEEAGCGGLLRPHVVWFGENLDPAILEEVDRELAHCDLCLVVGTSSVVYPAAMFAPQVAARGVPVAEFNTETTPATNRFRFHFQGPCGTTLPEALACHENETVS
E-selectin induc = E-selectin induction on HUVECs; P16581; 260,000 tested, 0.37% active; HUVEC E-selectin immunofluorescence imaging; normalized: neutral wells 0, TNF-alpha wells 100; activation, % at 7.58 µM; AID 686992;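 active means mean E-selectin-positive cell signal at least 10% of the positive control, reached in at least 60% of replicates, without over 20% cell loss; inconclusive means no rule given, readout overlaps actives, possibly toxicity-flagged; inactive means the rest, including those meeting only one limit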
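Assay system: HUVEC primary endothelial cells. Input: 3,000 HUVEC seeded per well. Doses: one compound dose added by pin transfer. Read-out basis: % PE-positive cells. Benchmarks: TNF-alpha high, DMSO low. Detection: immunofluorescence imaging. Buffer or medium: EGM-2, gelatin.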
* hit, by the source's call; ? = inconclusive; / = no result given.

SMILES | DENV2 CPE | SIRT5 inh | E-selectin induc
Cc1ccc(S(=O)(=O)N(C)C[C@@H]2Oc3ncc(C#Cc4ccc(C(F)(F)F)cc4)cc3C(=O)N([C@H](C)CO)C[C@@H]2C)cc1 | ? | 25* | 0
Cc1ccccc1-c1nc2ccccc2o1 | -2 | -7 | /
COc1cc(Cl)c(C)cc1NC(=O)c1ccc(S(C)(=O)=O)cc1 | / | -3 | 1
COc1ccccc1C#Cc1ccc2c(c1)O[C@H](CN(C)C)[C@@H](C)CN([C@@H](C)CO)S2(=O)=O | -13 | -17 | 0
CC(C)(C)OC(=O)C[C@@H]1C/C=C\C[C@H](CC(=O)NCCO)C(=O)N2CCC[C@H]2COC1=O | 83* | / | ?
C[C@@H]1CN([C@@H](C)CO)C(=O)c2cccc(NC(=O)Nc3ccc(F)cc3)c2O[C@@H]1CN(C)S(=O)(=O)c1cccs1 | -3 | -2 | 0
C[C@H](CO)N1C[C@H](C)[C@H](CN(C)C(=O)Nc2ccc3c(c2)OCO3)Oc2ccc(NC(=O)Nc3ccc4c(c3)OCO4)cc2C1=O | -13 | 6 | 0
CN(C)CC(=O)N1CC[C@H]2[C@@H]1c1cc(-c3ccccc3F)ccc1N(C)[C@H]2CO | 22* | / | 0
C[C@@H]1CCCCO[C@@H](CN(C)Cc2ccc(Cl)c(Cl)c2)[C@@H](C)CN([C@@H](C)CO)C(=O)c2cc(NS(=O)(=O)c3ccc(Cl)cc3)ccc2O1 | -4 | / | /
COc1ccccc1NC(=O)N1CCCCN2[C@@H](CO)[C@@H](c3ccc(C#CC4CCCC4)cc3)[C@@H]2C1 | 2 | 0 | -1
Cc1cc(OCC(=O)NC(Cc2c[nH]c3ccc(O)cc23)C(=O)O)c2c(C)c(C)c(=O)oc2c1 (centres undefined) | 94* | -2 | /
CCOC(=O)N1CCN(C(=O)/C(=C\c2cccs2)NC(=O)c2cccs2)CC1 | -3 | 2 | -1
COc1ccccc1-c1ccc2c(c1)[C@H]1[C@H](CCN1S(=O)(=O)c1ccccc1F)[C@H](CO)N2 | 23* | 0 | -1
CCCNC(=O)N1CC2(C1)[C@H](c1ccccc1)[C@H](CO)N2C(=O)C1CCC1 | -3 | -1 | 0
O=C(C[C@@H]1CC[C@@H]2[C@H](COC[C@H](O)CN2C(=O)c2ccccc2)O1)Nc1ccccc1 | -7 | / | 0
C[C@H]1CN([C@@H](C)CO)S(=O)(=O)c2ccc(C#Cc3ccncc3)cc2O[C@@H]1CN(C)C(=O)C1CCOCC1 | 13 | 1 | 0
CN(C)C(=O)C[C@H]1CC[C@@H]2[C@@H](COc3ccc(NC(=O)c4ccc(F)c(F)c4)cc3C(=O)N2C)O1 | -9 | -5 | 0
CCOc1cc(/C=N/NC(=O)C(=O)NC2CC2)cc(Br)c1O | 47* | -8 | /
CCOC(=O)c1csc(NNC=O)n1 | / | / | 0
COc1cccc(/C=N/NC(=O)c2[nH]nc3c2CCc2ccccc2-3)c1 | -4 | -1 | 2
Cc1ccc(S(=O)(=O)Nc2ccc3c(c2)C(=O)N([C@H](C)CO)C[C@H](C)[C@@H](CN(C)Cc2ccc(C(F)(F)F)cc2)OCCCC[C@H](C)O3)cc1 | -20 | 21* | /
Cc1cc(-c2ccc(Br)cc2)n[nH]1 | -6 | 16* | -1
CCOC(=O)C(C)CC(C)C(=O)N1CCOCCOCCN(C(=O)C(C)CC(C)C(=O)OCC)CCOCC1 (centres undefined) | / | / | 0
COc1ccc(-c2cc(C(=O)N3CCN(c4cccc(C)c4C)CC3)c3ccccc3n2)cc1OC | / | 21* | /
COc1ccc(NC(=O)C(=O)Nc2cccc3cccnc23)cc1OC | -4 | -2 | /
SMILES | DENV2 CPE | SIRT5 inh | E-selectin induc
C[C@H](CO)N1C[C@H](C)[C@H](CN(C)S(=O)(=O)c2cccs2)Oc2ncccc2C1=O | 37* | 11 | 0
O=C1NC(=S)SC1=Cc1ccc(Cl)cc1 | 22* | 2 | /
OC[C@H]1O[C@@H](n2cnc3c(NC4CCCC4)ncnc32)[C@H](O)[C@@H]1O | -9 | -4 | 0
COc1cc(-c2c(C#N)c(N)nc3[nH]c(=S)[nH]c(=O)c23)ccc1O | 0 | 4 | 0
FC(F)(F)c1ccc2c(c1)N1CCCC1CN2 (centres undefined) | / | -2 | 58*
O=C(C[C@@H]1C[C@H]2c3cc(NC(=O)NC4CCCCC4)ccc3O[C@H]2[C@H](CO)O1)NCCc1ccccc1 | -3 | -1 | 1
C[C@H](CO)N1C[C@H](C)[C@H](CN(C)C)Oc2ncc(Br)cc2C1=O | -4 | 6 | 0
C/C=C(/C)C(=O)O[C@@H]1c2c(ccc3ccc(=O)oc23)OC(C)(C)[C@@H]1OC(=O)/C(C)=C\C | 26* | 31* | 0
CCNC(=O)C[C@H]1CC[C@@H]2[C@H](COC[C@@H](O)CN2Cc2ccccc2F)O1 | -3 | 0 | 0
COc1ccc(S(=O)(=O)Nc2ccc3c(c2)C(=O)N([C@@H](C)CO)C[C@@H](C)[C@@H](CN(C)S(=O)(=O)c2cccs2)OCCCC[C@H](C)O3)cc1 | 0 | 23* | /
C[C@H](CO)N1C[C@H](C)[C@H](CN(C)Cc2ccncc2)Oc2ccc(NS(C)(=O)=O)cc2CC1=O | -2 | / | 257*
CC1Oc2ccccc2N(CC(=O)c2cccc(Cl)c2)C1=O (centres undefined) | / | -1 | /
C[C@H](CO)N1C[C@H](C)[C@@H](CN(C)Cc2ccc3c(c2)OCO3)OCCCC[C@H](C)Oc2ccc(N(C)C)cc2C1=O | 124* | 4 | 0
CCN(CC(=O)Nc1cc(Cl)ccc1C)C(=O)C1COc2ccccc2O1 (centres undefined) | -10 | 0 | 0
O=C(CSc1nnc(-c2ccncc2)o1)Nc1ccc(F)c(F)c1 | ? | 1 | -2
COc1cc2c(cc1OC)C(C)N(C(=O)c1cc3ccccc3o1)CC2 (centres undefined) | 6 | -1 | /
CC(C)(C)c1ccc(-n2ncc3c2CCCC3NC(=O)CN2CCCCC2=O)cc1 (centres undefined) | -2 | -3 | 0
COc1ccc(Br)cc1[C@H]1[C@H]2C=CC[C@@H](C)[C@@H]2C(=O)N1Cc1ccccc1 | 66* | / | 10
O=C(CC1CC1)N[C@H]1C[C@@H]2O[C@@H](CO)CC[C@@H]2O[C@@H]1CCc1ccc(C#Cc2ccccc2)cc1 | 21* | / | /
N#C[C@H]1[C@H](c2ccccc2C2=CCCCC2)[C@@H](CO)N1C(=O)NC1CCCC1 | -12 | -3 | 0
O=C(NC1CCCCC1)N[C@H]1C=C[C@@H](CC(=O)N2CCOCC2)O[C@@H]1CO | 108* | 8 | -1
COc1ccc(NC(=O)N(C)C[C@H]2OCCCC[C@@H](C)Oc3ccc(NS(=O)(=O)c4cccs4)cc3C(=O)N([C@H](C)CO)C[C@H]2C)cc1 | -8 | 3 | 0
CN1CCC(=C(c2ccccc2)c2ccc(Br)cc2)CC1 | -13 | / | 0
C[C@H](CO)N1C[C@H](C)[C@@H](CN(C)Cc2ccc(C(=O)O)cc2)Oc2ccc(NS(=O)(=O)c3ccc(Cl)cc3)cc2C1=O | -7 | 24* | 0
